Results taken from ChEMBL document CHEMBL3877317, “Quinazolinone derivatives: Synthesis and comparison of inhibitory mechanisms on α-glucosidase” (Bioorg Med Chem, 2017).
Activity calls are given as the source filed them. The rule behind the calls is not given here.

Assays:
[1] = test system: Saccharomyces cerevisiae; assay: Binding affinity to Saccharomyces cerevisiae alpha-glucosidase type 1 assessed as Stern-Volmer quenching constant at 25 degC by fluorescence spectrophotometric method
In short: (§1)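 Fluorescence quenching: enzyme (0.1 mg/mL, 50 µL) mixed with sample at varied concentrations in 0.1 mM sodium phosphate buffer, 25 °C. Excitation 280 nm, emission scanned 300-500 nm. F0/F plotted against [Q] and fitted to the Stern-Volmer equation (F0/F = 1 + Kqτ0[Q] = 1 + Ksv[Q]) to give Ksv and Kq.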

[2] = test system: Saccharomyces cerevisiae; assay: Binding affinity to Saccharomyces cerevisiae alpha-glucosidase type 1 assessed as quenching velocity constant of biomolecular reaction at 25 degC by fluorescence spectrophotometric method; in short: as §1
[3] = test system: Saccharomyces cerevisiae; assay: Binding affinity to Saccharomyces cerevisiae alpha-glucosidase type 1 assessed as fluorescence quenching by measuring relative fluorescence intensity at 60 uM by fluorescence spectrophotometric method
In short: (§2)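 Intrinsic enzyme fluorescence (peak 330 nm) recorded with excitation 280 nm, emission 300-500 nm, 25 °C. Enzyme 0.1 mg/mL in 0.1 mM sodium phosphate buffer; compound series 0-50 µM or 0-60 µM. Relative intensity expressed as F/F0 against enzyme alone.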

[4] = test system: Saccharomyces cerevisiae; assay: Reversible inhibition of Saccharomyces cerevisiae alpha-glucosidase type 1 at 8 to 24 uM using p-nitro-phenyl-alpha-D-glucopyranoside as substrate preincubated for 10 mins followed by substrate addition measured after 5 mins every 10 secs
[5] = Non-competitive inhibition of Saccharomyces cerevisiae alpha-glucosidase type 1 using p-nitro-phenyl-alpha-D-glucopyranoside as substrate preincubated for 10 mins followed by substrate addition measured after 5 mins every 10 secs by Lineweaver-Burk plot analysis
In short: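 Same pNPG assay (0.1 M potassium phosphate pH 6.8, A405 every 10 s, ambient temperature), inhibitor 0-24 µM (or 0-16 µM). Inhibition type assigned from Lineweaver-Burk plots. KI taken from the secondary plot.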

[6] = Inhibition of Saccharomyces cerevisiae alpha-glucosidase type 1 using p-nitro-phenyl-alpha-D-glucopyranoside as substrate preincubated for 10 mins followed by substrate addition measured after 5 mins every 10 secs
In short: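 Enzyme (7 U/mL, 50 µL) with sample at varied concentrations, then 5 mM pNPG (200 µL) in 0.1 M potassium phosphate pH 6.8. A405 read every 10 s at ambient temperature. Relative activity = slope with inhibitor / slope without × 100. Acarbose as positive control.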

[7] = test system: Saccharomyces cerevisiae; assay: Binding affinity to Saccharomyces cerevisiae alpha-glucosidase type 1 at 25 degC by fluorescence spectrophotometric method
[8] = test system: Saccharomyces cerevisiae; assay: Binding affinity to Saccharomyces cerevisiae alpha-glucosidase type 1 assessed as fluorescence quenching by measuring relative fluorescence intensity at 50 uM by fluorescence spectrophotometric method; in short: as §2

| KSV [1] | Kq [2] | Activity [3] [%] | inhibition [4] | Ki [5] [µM] | IC50 [6] [µM] | K [7] [×10⁴ L/mol] | Activity [8] [%] | SMILES |
| --- | --- | --- | --- | --- | --- | --- | --- | --- |
| 7.26 ×10³ L/mol | 7.26 ×10¹¹ L/mol.s | 69.3 | Active | 10.6 | 15.6 | 1.25 |  | O=c1[nH]c(-c2ccc(Br)cc2)nc2ccccc12 |
|  |  |  |  |  | 475 |  |  | C[C@H]1O[C@H](O[C@H]2[C@H](O)[C@@H](O)[C@@H](O[C@H]3[C@H](O)[C@@H](O)C(O)O[C@@H]3CO)O[C@@H]2CO)[C@H](O)[C@@H](O)[C@@H]1N[C@H]1C=C(CO)[C@@H](O)[C@H](O)[C@H]1O (stereo partly specified) [ACARBOSE] |
|  |  |  |  |  | > 57.2 |  |  | Oc1nc(-c2ccc(F)cc2)nc2ccccc12 |
| 3.1 ×10⁴ L/mol | 3.1 ×10¹² L/mol.s |  | Active | 9.1 | 12.5 | 1.78 | 39.3 | O=c1[nH]c(-c2ccc(Cl)cc2)nc2ccccc12 |
